{"data": "Measurements from different studies"}
{"SMILES": "O=C1Nc2cc(F)cc(F)c2C(=O)CCc2ccccc21", "system": "male Swiss mouse, plasma", "conditions": "oral", "bioavailability [%]": "~20"}
{"SMILES": "CC[C@H](C)[C@@H]1NC(=O)[C@@](C)(NC(=O)[C@H](CCCNC(=N)N)NC(=O)[C@H](CC(C)C)NC(=O)[C@@H](NC(=O)[C@H](CCC(N)=O)NC(=O)[C@H](CC(C)C)NC(C)=O)[C@@H](C)O)CCCC=CCCC[C@@](C)(C(=O)N[C@@H](CC(C)C)C(=O)N[C@@H](Cc2ccc3ccccc3c2)C(N)=O)NC(=O)[C@H](CCCNC(=N)N)NC(=O)[C@H](CCC(N)=O)NC1=O", "system": "male BALB/c mouse, plasma", "conditions": "intraperitoneal, 5 mg/kg", "bioavailability [%]": 81.1}
{"SMILES": "CCc1ccc(Cc2cc([C@@H]3O[C@H](CO)[C@@H](O)[C@H](O)[C@H]3O)cc3c2CCC3)cc1", "system": "male C57BL/6 mouse, plasma", "conditions": "oral, 3 mg/kg", "bioavailability [%]": "> 100"}
{"SMILES": "CC(C)(C)c1cc(NC(=O)Nc2ccc(Oc3ccnc4[nH]c(=O)cnc34)cc2F)n(-c2ccccc2)n1", "system": "BALB/c mouse, plasma", "conditions": "oral, 10 mg/kg", "bioavailability [%]": 54}
{"SMILES": "O=C(Nc1nccs1)C(c1cc(F)ccc1O)N1Cc2ccccc2C1=O (centres unmarked)", "system": "mouse, plasma", "conditions": "oral, 20 mg/kg", "bioavailability [%]": 26}
{"SMILES": "c1ccc2[nH]c(CNc3nc(N4CCOCC4)nc4c3ncn4-c3ccsc3)nc2c1", "system": "mouse, plasma", "conditions": "intravenous, 1 mg/kg", "bioavailability [%]": 0}
{"SMILES": "Cc1c(C(=O)Nc2ccccc2)sc(N)c1C(N)=O", "system": "male CD-1 mouse, plasma", "conditions": "oral, 10 mg/kg", "bioavailability [%]": 34}
{"SMILES": "NC[C@@H]1O[C@H](O[C@H]2[C@@H](O)[C@H](O[C@@H]3[C@@H](O)[C@H](N)C[C@H](N)[C@H]3O[C@H]3O[C@H](CO)[C@@H](O)[C@H](O)[C@H]3N)O[C@@H]2CO)[C@H](N)[C@@H](O)[C@@H]1O", "system": "male BALB/c mouse, plasma", "conditions": "oral, 500 mg/kg", "bioavailability [%]": 0.3}
{"SMILES": "C=CC(=O)Nc1cccc(Nc2nc(Nc3ccc(N4CCN(C(C)=O)CC4)cc3OC)ncc2C(F)(F)F)c1", "system": "female mouse, plasma", "conditions": "oral, 20 mg/kg", "bioavailability [%]": 65}
{"SMILES": "Cc1ccc2cncc(N3CCc4c(cc(Cn5ccnc5)cc4-c4cn(C)nc4C(F)(F)F)C3=O)c2c1", "system": "male CD-1 mouse, plasma", "conditions": "oral, 10 mg/kg", "bioavailability [%]": 35}
{"SMILES": "O=C(NCC1CC1)c1cc(N2CC[C@H](O)C2)nc(N2CCC[C@@H](c3ccccc3)C2)n1", "system": "mouse, plasma", "conditions": "oral, 10 mg/kg", "bioavailability [%]": 25}
{"SMILES": "CC(C)(Nc1nc(-c2ccccn2)nc2ccccc12)c1ccccn1", "system": "female BALB/c mouse, plasma", "conditions": "oral, 50 mg/kg", "bioavailability [%]": 102}
{"SMILES": "CN1CCc2c(c3ccccc3n2Cc2ccc(C(=O)NO)cc2)C1", "system": "male CD-1 mouse, plasma", "conditions": "oral, 30 mg/kg", "bioavailability [%]": "~6"}
{"SMILES": "Nc1ccc(-c2ccc3ncc4ccc(=O)n(-c5cccc(C(F)(F)F)c5)c4c3c2)cn1", "system": "male Swiss mouse, plasma", "conditions": "oral, 10 mg/kg", "bioavailability [%]": 54}
{"SMILES": "CCc1cc(OC)c2nccc(N3CCc4c(cc(Cn5ccnc5)cc4-c4cn(C)nc4C(F)(F)F)C3=O)c2c1", "system": "male CD-1 mouse, plasma", "conditions": "oral, 50 mg/kg", "bioavailability [%]": 194}
{"SMILES": "COc1nc(-c2cc(C)c(N[C@@H](C)c3c(F)cc(F)cc3F)nn2)ccc1-n1cnc(C)c1", "system": "male CD-1 mouse, plasma", "conditions": "oral, 5 mg/kg, single dose", "bioavailability [%]": 63.7}
{"SMILES": "N[C@@H](CSSC[C@H](N)C(=O)O)C(=O)O", "system": "Kunming mouse, plasma", "conditions": "oral, 50 mg/kg", "bioavailability [%]": 15.1}
{"SMILES": "Nc1ncc(-c2ccncc2)nc1Nc1ccc2[nH]ccc2c1", "system": "male C57BL/6 mouse, plasma", "conditions": "oral, 30 mg/kg", "bioavailability [%]": 89}
{"SMILES": "CCN1CCN(Cc2cc(NC(=O)c3ccc(C)c(-c4ccc5nc(NC(=O)C6CC6)cn5n4)c3)cc(C(F)(F)F)c2)CC1", "system": "Swiss mouse, plasma", "conditions": "oral, 10 mg/kg", "bioavailability [%]": 4}
{"SMILES": "COc1cc2ccccc2cc1C(=O)NC(=S)Nc1ccc(-c2nc3ccccc3[nH]2)cc1", "system": "mouse, plasma", "conditions": "oral, 5 mg/kg", "bioavailability [%]": "< 1"}
{"SMILES": "COc1ccc2nccc(N3CCc4c(cc(Cn5ccnc5)cc4-c4cn(C)nc4C(F)(F)F)C3=O)c2c1", "system": "male CD-1 mouse, plasma", "conditions": "oral, 10 mg/kg", "bioavailability [%]": 34}
{"SMILES": "CCOc1ccc(Cc2cc([C@@H]3O[C@H](CO)[C@@H](O)[C@H](O)[C@H]3O)ccc2Cl)cc1", "system": "male C57BL/6 mouse, plasma", "conditions": "oral, 1 mg/kg", "bioavailability [%]": 67}
{"SMILES": "CCc1cc(C(=O)NC)c2nccc(N3CCc4c(cc(Cn5ccnc5)cc4-c4cn(C)nc4C(F)(F)F)C3=O)c2c1", "system": "male CD-1 mouse, plasma", "conditions": "oral, 50 mg/kg", "bioavailability [%]": 175}
{"SMILES": "O=C(CC1Cc2ccccc2C1)N[C@H](CN1CCCC1)[C@H](O)c1ccc(OC(F)(F)F)cc1", "system": "CD-1 mouse, plasma", "conditions": "oral, 10 mg/kg", "bioavailability [%]": 34}
{"SMILES": "CNC(=O)c1cc(OC)cc2c(N3CCc4c(cc(Cn5ccnc5)cc4-c4cn(C)nc4C(F)(F)F)C3=O)ccnc12", "system": "male CD-1 mouse, plasma", "conditions": "oral, 50 mg/kg", "bioavailability [%]": 263}
{"SMILES": "O=C(NCCN1CCCC1)c1cc(-c2ccc(CN3CCOCC3)cc2)nc2ccc(F)cc12", "system": "female NMRI mouse, blood", "conditions": "oral, 3 mg/kg", "bioavailability [%]": 74}
